Assay results reported in ChEMBL document CHEMBL4261563, “Synthesis and in vitro evaluation of substituted 3-cinnamoyl-4-hydroxy-pyran-2-one (CHP) in pursuit of new potential antituberculosis agents” (Medchemcomm, 2018).
Values after ≈ are worked out from the molar mass of the structure shown.

What was measured:
HEK293 = experiment: Cytotoxicity against HEK293 cells by MTT assay; format: cell-based, Homo sapiens; conditions: for IC50: Homo sapiens, HEK293; for Activity: human, hek293
In short: (§1)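 HEK-293 (from NCCS, Pune) treated at 1, 20, 40 and 80 μM, then at 100 μM. Percentage growth inhibition measured by MTT assay. IC50 assigned from whether inhibition reached ≥50% at 100 μM, the highest concentration tested.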

[1] = test system: Mycobacterium tuberculosis; experiment: Antitubercular activity against Mycobacterium tuberculosis H37Rv after 2 weeks by broth microdilution method; format: functional; conditions: 336 h
In short: (§2)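 Middlebrook 7H9 broth microdilution with 10% ADC, compounds at […] μg ml−1 in duplicate. Each well received mid-log M. tuberculosis H37Rv at ∼1 × 10^5 CFU ml−1, checked by plating 10-fold dilutions on 7H11 agar (37 °C, read at four weeks). Drug-free broth was the negative control. MIC was the lowest concentration (μg ml−1) preventing visible growth after two weeks.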

[2] = test system: Mycolicibacterium smegmatis; experiment: Antimycobacterial activity against Mycobacterium smegmatis after 72 hrs by broth microdilution method; format: functional
Klebsiella pneumoniae = experiment: Antibacterial activity against Klebsiella pneumoniae ATCC BAA-2146 after 24 hrs by broth microdilution method; format: functional; conditions: ATCC BAA-2146, 24 h
In short: (§3)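 Strains revived on Mueller Hinton agar, 37 °C for 24 h. MIC by broth microdilution in MH broth, read after 24 h at 37 °C by visual turbidity, highest concentration tested 128 μg ml−1. Levofloxacin as positive control.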

Bacillus subtilis = experiment: Antibacterial activity against Bacillus subtilis ATCC 11774 after 24 hrs by broth microdilution method; format: functional; conditions: ATCC 11774, 24 h; in short: as §3
Escherichia coli = experiment: Antibacterial activity against Escherichia coli ATCC 10536 after 24 hrs by broth microdilution method; format: functional; conditions: ATCC 10536, 24 h; in short: as §3
Staphylococcus aureus = experiment: Antibacterial activity against Staphylococcus aureus ATCC 25923 after 24 hrs by broth microdilution method; format: functional; conditions: ATCC 25923, 24 h; in short: as §3
[3] = test system: Staphylococcus epidermidis; experiment: Antibacterial activity against Staphylococcus epidermidis ATCC 12228 after 24 hrs by broth microdilution method; format: functional; conditions: ATCC 12228, 24 h; in short: as §3
Pseudomonas aeruginosa = experiment: Antibacterial activity against Pseudomonas aeruginosa ATCC 10145 after 24 hrs by broth microdilution method; format: functional; conditions: ATCC 10145, 24 h; in short: as §3
Enterococcus faecalis = experiment: Antibacterial activity against Enterococcus faecalis ATCC 51299 after 24 hrs by broth microdilution method; format: functional; conditions: ATCC 51299, 24 h; in short: as §3
Micrococcus luteus = experiment: Antibacterial activity against Micrococcus luteus ATCC 10240 after 24 hrs by broth microdilution method; format: functional; conditions: ATCC 10240, 24 h; in short: as §3
[4] = test system: Mycobacterium tuberculosis; experiment: Antitubercular activity against Mycobacterium tuberculosis H37Rv; format: functional; in short: as §2
[5] = Selectivity ratio of MIC for Mycobacterium smegmatis to MIC for Mycobacterium tuberculosis H37Rv; format: functional
PC-3 = experiment: Cytotoxicity against human PC3 cells assessed as growth inhibition by MTT assay; format: cell-based; conditions: for Activity: human, pc-3
In short: (§4)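 HCT-116, MCF-7 and PC-3 cells (from NCI, USA) exposed to double dilutions from 0.0 to 100 μM. Growth inhibition measured by MTT cell viability assay. Results given as mean ± standard deviation of percentage growth inhibition.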

MCF7 = experiment: Cytotoxicity against human MCF7 cells assessed as growth inhibition by MTT assay; format: cell-based; conditions: for Activity: human, mcf7; in short: as §4
[6] = Cytotoxicity against HEK293 cells assessed as growth inhibition at 100 uM by MTT assay relative to control; format: cell-based; conditions: human, read-out: GI; in short: as §1
HCT-116 = experiment: Cytotoxicity against human HCT116 cells assessed as growth inhibition by MTT assay; format: cell-based; conditions: for Activity: human, hct-116; in short: as §4
[7] = Cytotoxicity against human HCT116 cells assessed as growth inhibition at 100 uM by MTT assay relative to control; format: cell-based, HCT-116; conditions: read-out: GI; in short: as §4
[8] = Cytotoxicity against human MCF7 cells assessed as growth inhibition at 100 uM by MTT assay relative to control; format: cell-based; conditions: read-out: GI; in short: as §4
[9] = Cytotoxicity against human PC3 cells assessed as growth inhibition at 100 uM by MTT assay relative to control; format: cell-based, PC-3; conditions: read-out: GI; in short: as §4

| SMILES | IC50 (HEK293) | MIC [1] | MIC ([2]; read-out: MIC) | other results |
| --- | --- | --- | --- | --- |
| COc1ccc(/C=C/C(=O)c2c(O)cc(C)oc2=O)cc1 | 100 µM | 32 µg/mL (≈ 112 µM) | > 128 µg/mL | – |
| CC[C@@H](CO)NCCN[C@@H](CC)CO [ETHAMBUTOL] | – | 2.5 µg/mL (≈ 12.2 µM) | – | – |
| C[C@H]1COc2c(N3CCN(C)CC3)c(F)cc3c(=O)c(C(=O)O)cn1c23.C[C@H]1COc2c(N3CCN(C)CC3)c(F)cc3c(=O)c(C(=O)O)cn1c23.O [LEVOFLOXACIN] | – | 2.5 µg/mL | 2.5 µg/mL | MIC (Klebsiella pneumoniae): 0.625 to 1.25 µg/mL; MIC (Bacillus subtilis): 0.39 µg/mL; MIC (Escherichia coli): 0.078 µg/mL; MIC (Staphylococcus aureus): 0.078 to 0.156 µg/mL; MIC [3]: 0.039 to 0.078 µg/mL; MIC (Pseudomonas aeruginosa): 0.312 to 0.625 µg/mL; MIC (Enterococcus faecalis): 0.156 µg/mL; MIC (Micrococcus luteus): 0.078 µg/mL |
| Cc1cc(O)c(C(=O)/C=C/c2cccc(O)c2)c(=O)o1 | > 100 µM | 8 to 16 µg/mL (≈ 29.4 to 58.8 µM) | > 128 µg/mL | – |
| CN[C@@H]1[C@H](O[C@H]2[C@H](O[C@H]3[C@H](O)[C@@H](O)[C@H](N=C(N)N)[C@@H](O)[C@@H]3N=C(N)N)O[C@@H](C)[C@]2(O)C=O)O[C@@H](CO)[C@H](O)[C@H]1O [STREPTOMYCIN] | – | 1.25 µg/mL (≈ 2.15 µM) | – | – |
| CO[C@H]1/C=C/O[C@@]2(C)Oc3c(C)c(O)c4c(O)c(c(/C=N/N5CCN(C)CC5)c(O)c4c3C2=O)NC(=O)/C(C)=C\C=C\[C@H](C)[C@H](O)[C@@H](C)[C@@H](O)[C@@H](C)[C@H](OC(C)=O)[C@@H]1C [RIFAMPIN] | – | 0.078 µg/mL (≈ 0.0948 µM) | – | MIC [4]: 0.2 µg/mL (≈ 0.243 µM); Selectivity ratio [5]: 500 |
| Cc1cc(O)c(C(=O)/C=C/c2ccc(Br)cc2)c(=O)o1 | 100 µM | 8 to 16 µg/mL (≈ 23.9 to 47.7 µM) | > 128 µg/mL | – |
| Cc1cc(O)c(C(=O)/C=C/c2ccccc2)c(=O)o1 | – | 4 µg/mL (≈ 15.6 µM) | > 128 µg/mL | Activity (HEK293): Dose-dependent effect; Activity (PC-3): Dose-dependent effect; Activity (MCF7): Dose-dependent effect; MIC (Klebsiella pneumoniae): 128 µg/mL (≈ 499 µM); inhibition at 100 µM [6]: 38 to 44%; MIC (Bacillus subtilis): > 128 µg/mL; MIC (Escherichia coli): > 128 µg/mL; Activity (HCT-116): Dose-dependent effect; MIC (Staphylococcus aureus): > 128 µg/mL; inhibition at 100 µM [7]: 50%; MIC [3]: > 128 µg/mL; MIC (Pseudomonas aeruginosa): > 128 µg/mL; inhibition at 100 µM [8]: 38 to 44%; MIC (Enterococcus faecalis): > 128 µg/mL; inhibition at 100 µM [9]: 38 to 44%; MIC (Micrococcus luteus): > 128 µg/mL |
| CCOc1cccc(/C=C/C(=O)c2c(O)cc(C)oc2=O)c1 | 80 to 100 µM | 4 µg/mL (≈ 13.3 µM) | > 128 µg/mL | Activity (HEK293): Dose-dependent effect; IC50 (PC-3; Homo sapiens, PC-3): 80 µM; Activity (PC-3): Dose-dependent effect; IC50 (MCF7; Homo sapiens, MCF7): 80 µM; Activity (MCF7): Dose-dependent effect; MIC (Klebsiella pneumoniae): 128 µg/mL (≈ 426 µM); inhibition at 100 µM [6]: 67 to 70%; MIC (Bacillus subtilis): > 128 µg/mL; MIC (Escherichia coli): > 128 µg/mL; IC50 (HCT-116; Homo sapiens, HCT-116): 80 µM; Activity (HCT-116): Dose-dependent effect; MIC (Staphylococcus aureus): > 128 µg/mL; inhibition at 100 µM [7]: 67 to 70%; MIC [3]: > 128 µg/mL; MIC (Pseudomonas aeruginosa): > 128 µg/mL; inhibition at 100 µM [8]: 67 to 70%; MIC (Enterococcus faecalis): > 128 µg/mL; inhibition at 100 µM [9]: 67 to 70%; MIC (Micrococcus luteus): > 128 µg/mL |
| COc1cc(OC)c(OC)cc1/C=C/C(=O)c1c(O)cc(C)oc1=O | 100 µM | 8 µg/mL (≈ 23.1 µM) | > 128 µg/mL | – |
| COc1ccc(OC)c(/C=C/C(=O)c2c(O)cc(C)oc2=O)c1 | 100 µM | 4 to 8 µg/mL (≈ 12.6 to 25.3 µM) | > 128 µg/mL | – |
| Cc1cc(O)c(C(=O)/C=C/c2cc(Br)cs2)c(=O)o1 | 100 µM | 4 to 8 µg/mL (≈ 11.7 to 23.4 µM) | > 128 µg/mL | – |
| Cc1cc(O)c(C(=O)/C=C/c2ccccc2Cl)c(=O)o1 | > 100 µM | 16 µg/mL (≈ 55 µM) | > 128 µg/mL | – |
| Cc1ccc(/C=C/C(=O)c2c(O)cc(C)oc2=O)cc1 | > 100 µM | 8 µg/mL (≈ 29.6 µM) | > 128 µg/mL | – |
| COc1ccccc1/C=C/C(=O)c1c(O)cc(C)oc1=O | – | 32 to 64 µg/mL (≈ 112 to 224 µM) | > 128 µg/mL | – |
| Cc1cc(O)c(C(=O)/C=C/c2ccc(O)cc2)c(=O)o1 | – | 64 µg/mL (≈ 235 µM) | > 128 µg/mL | – |
| COc1cc(C(F)(F)F)ccc1/C=C/C(=O)c1c(O)cc(C)oc1=O | 100 µM | 256 µg/mL (≈ 723 µM) | > 128 µg/mL | – |
| CCOc1ccc(/C=C/C(=O)c2c(O)cc(C)oc2=O)cc1 | – | 256 µg/mL (≈ 852 µM) | > 128 µg/mL | – |
| COc1cc(/C=C/C(=O)c2c(O)cc(C)oc2=O)cc(OC)c1OC | 100 µM | 8 µg/mL (≈ 23.1 µM) | > 128 µg/mL | – |
| Cc1cc(O)c(C(=O)/C=C/c2ccccc2O)c(=O)o1 | – | 8 to 16 µg/mL (≈ 29.4 to 58.8 µM) | > 128 µg/mL | – |
| COc1cc(/C=C/C(=O)c2c(O)cc(C)oc2=O)ccc1O | > 100 µM | 32 µg/mL (≈ 106 µM) | > 128 µg/mL | – |
| Cc1cc(O)c(C(=O)/C=C/c2ccccc2C(F)(F)F)c(=O)o1 | – | 8 µg/mL (≈ 24.7 µM) | > 128 µg/mL | – |
| Cc1cc(O)c(C(=O)/C=C/c2ccco2)c(=O)o1 | – | 16 to 32 µg/mL (≈ 65 to 130 µM) | > 128 µg/mL | – |
| Cc1cc(O)c(C(=O)/C=C/c2ccc(C(F)(F)F)cc2)c(=O)o1 | 100 µM | 256 µg/mL (≈ 790 µM) | > 128 µg/mL | – |
| Cc1cc(O)c(C(=O)/C=C/c2ccsc2)c(=O)o1 | – | 32 to 64 µg/mL (≈ 122 to 244 µM) | > 128 µg/mL | – |
| COc1cccc(/C=C/C(=O)c2c(O)cc(C)oc2=O)c1 | – | 8 to 16 µg/mL (≈ 27.9 to 55.9 µM) | > 128 µg/mL | – |
| Cc1cc(O)c(C(=O)/C=C/c2cccc(Br)c2)c(=O)o1 | 100 µM | 4 to 8 µg/mL (≈ 11.9 to 23.9 µM) | > 128 µg/mL | – |
| Cc1cc(O)c(C(=O)/C=C/c2cccc(C(F)(F)F)c2)c(=O)o1 | > 100 µM | 256 µg/mL (≈ 790 µM) | > 128 µg/mL | – |
| NNC(=O)c1ccncc1 [ISONIAZID] | – | 0.312 µg/mL (≈ 2.28 µM) | – | MIC [4]: 0.02 µg/mL (≈ 0.146 µM); MIC [2]: 25 µg/mL (≈ 182 µM); Selectivity ratio [5]: 1000 |
| Cc1cccc(/C=C/C(=O)c2c(O)cc(C)oc2=O)c1 | 100 µM | 32 µg/mL (≈ 118 µM) | > 128 µg/mL | – |
